Measurements taken from paper PMC3158287 (Nature chemical biology, 2011).
Peptide text beside a SMILES is read from it. * marks the point of attachment. Cbz = O=C(OCc1ccccc1)*

Key:
OSBP [1] = target: T1, OSBP (Homo sapiens, UniProt P22059); assay: OSBP protein levels by western blotting; type: cell-based; settings: HCT-116 cells; 25-OHC 10 μM
T1 sequence (P22059 1-807): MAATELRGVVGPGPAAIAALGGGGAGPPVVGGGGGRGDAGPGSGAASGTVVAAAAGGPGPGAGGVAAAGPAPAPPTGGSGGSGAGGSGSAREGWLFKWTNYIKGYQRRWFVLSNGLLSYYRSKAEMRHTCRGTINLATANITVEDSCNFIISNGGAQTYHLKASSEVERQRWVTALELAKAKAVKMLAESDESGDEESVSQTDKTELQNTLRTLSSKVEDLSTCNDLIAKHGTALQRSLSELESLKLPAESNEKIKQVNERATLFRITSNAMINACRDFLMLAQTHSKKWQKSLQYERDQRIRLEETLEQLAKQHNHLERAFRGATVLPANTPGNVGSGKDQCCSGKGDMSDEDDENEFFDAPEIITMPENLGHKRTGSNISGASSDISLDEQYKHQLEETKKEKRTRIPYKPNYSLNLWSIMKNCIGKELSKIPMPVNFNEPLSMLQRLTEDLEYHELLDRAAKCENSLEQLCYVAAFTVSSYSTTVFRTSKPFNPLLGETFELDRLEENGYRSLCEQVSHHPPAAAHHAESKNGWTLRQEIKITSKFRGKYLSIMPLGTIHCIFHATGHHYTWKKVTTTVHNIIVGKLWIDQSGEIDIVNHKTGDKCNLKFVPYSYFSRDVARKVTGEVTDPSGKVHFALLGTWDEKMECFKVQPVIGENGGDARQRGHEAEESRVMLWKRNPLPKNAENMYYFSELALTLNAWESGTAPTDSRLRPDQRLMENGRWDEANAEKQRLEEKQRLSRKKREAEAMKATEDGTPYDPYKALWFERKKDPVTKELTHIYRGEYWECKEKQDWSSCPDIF
Summary of the method: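 HCT-116 cells were treated with test compound at 50 nM or 10 nM over a time course including 24 h. Some samples also received proteasome inhibitor MG-132 or lactacystin. OSBP was measured by western blotting with polyclonal rabbit anti-OSBP (N-terminus) antibody. Data are n = 3, compared with vehicle-treated cells by two-tailed Student's t-test.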

OSBP [2] = target: T1, OSBP; assay: OSBP localization by immunofluorescence microscopy, A549; type: cell-based; settings: A549 cells
Summary of the method: (§1)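 Cells on coverslips were grown 72 h, then given test compound or vehicle (4 h for HCT-116). They were fixed 10 min in 3.7% formaldehyde/PBS and permeabilised 5 min in 0.5% Triton X-100. Blocking used Image-iT FX, then 1% BSA/PBS. Rabbit anti-OSBP (N-terminus) and mouse anti-p230 were applied overnight at 4 °C, then Alexa Fluor secondaries for 60 min with Hoechst 33258. Imaging was by confocal microscopy.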

human cancer cell lines = settings: cited from earlier work
HCT-116 cells = assay: Suppression of antiproliferative activity by 25-OHC coadministration; type: cell-based, human; settings: HCT-116 and HeLa cell lines
Summary of the method: (§2)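 HCT-116 p21+/+ and p21−/− cells were seeded in 96-well plates and rested 24 h. A time-zero plate was read with CellTiter-Blue (resazurin) after 90 min at 37 °C, fluorescence 544 nm ex / 590 nm em. Serially diluted test compound was added as 4× solution. Viability was re-read at 48 h and GI50 derived. For coadministration, 10 μM 25-OHC was added with test compound at 250 nM or 10 nM.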

[3] = tested on: HeLa cells overexpressing wild-type OSBP; assay: Overexpression-viability assay, wild-type OSBP-Myc-His; type: cell-based, human; settings: 48 h, versus lacZ
[4] = tested on: HCT-116 p21^−/− cells stably transfected with shOSBP or shNT; assay: OSBP shRNA knockdown and dose-shift experiment; type: cell-based, human; settings: 72 h
Summary of the method: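 HCT-116 p21−/− cells were stably transfected with OSBP-targeting or nontargeting shRNA in the pSIREN-RetroQ vector. […] Values are mean ± s.d. of 3–4 experiments, compared with shNT cells by two-tailed Student's t-test.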

[5] = tested on: HeLa cells overexpressing ORP4L; assay: Overexpression-viability assay, ORP4L-Myc-His; type: cell-based, human; settings: 48 h, versus lacZ
[6] = tested on: sphingomyelin biosynthesis in CHO-K1 cells; assay: Sphingomyelin biosynthesis, [3H]serine pulse labeling, CHO-K1; type: cell-based, Chinese hamster
OSBP [7] = target: T1, OSBP; assay: OSBP localization by immunofluorescence microscopy, HCT-116; type: cell-based; settings: HCT-116 cells, 4 h; 5 μM schweinfurthin A, 10 nM OSW-1, 20 nM cephalostatin 1
Summary of the method: as §1

OSBP-Myc-His = target: T2, OSBP-Myc-His (Homo sapiens, UniProt P22059); assay: [3H]25-OHC charcoal-dextran binding assay, wild-type OSBP-Myc-His
T2 sequence (P22059 1-807): T1 sequence (P22059 1-807)

HCT-116 p21^−/− cells = assay: Cell viability assay, HCT-116 p21-/-; type: cell-based, human; settings: GI50 after 48 h
Summary of the method: as §2

ORP4L-Myc-His = target: T3, ORP4L-Myc-His (Homo sapiens, UniProt Q969R2); assay: [3H]25-OHC charcoal-dextran binding assay, ORP4L-Myc-His
T3 sequence (Q969R2 1-916): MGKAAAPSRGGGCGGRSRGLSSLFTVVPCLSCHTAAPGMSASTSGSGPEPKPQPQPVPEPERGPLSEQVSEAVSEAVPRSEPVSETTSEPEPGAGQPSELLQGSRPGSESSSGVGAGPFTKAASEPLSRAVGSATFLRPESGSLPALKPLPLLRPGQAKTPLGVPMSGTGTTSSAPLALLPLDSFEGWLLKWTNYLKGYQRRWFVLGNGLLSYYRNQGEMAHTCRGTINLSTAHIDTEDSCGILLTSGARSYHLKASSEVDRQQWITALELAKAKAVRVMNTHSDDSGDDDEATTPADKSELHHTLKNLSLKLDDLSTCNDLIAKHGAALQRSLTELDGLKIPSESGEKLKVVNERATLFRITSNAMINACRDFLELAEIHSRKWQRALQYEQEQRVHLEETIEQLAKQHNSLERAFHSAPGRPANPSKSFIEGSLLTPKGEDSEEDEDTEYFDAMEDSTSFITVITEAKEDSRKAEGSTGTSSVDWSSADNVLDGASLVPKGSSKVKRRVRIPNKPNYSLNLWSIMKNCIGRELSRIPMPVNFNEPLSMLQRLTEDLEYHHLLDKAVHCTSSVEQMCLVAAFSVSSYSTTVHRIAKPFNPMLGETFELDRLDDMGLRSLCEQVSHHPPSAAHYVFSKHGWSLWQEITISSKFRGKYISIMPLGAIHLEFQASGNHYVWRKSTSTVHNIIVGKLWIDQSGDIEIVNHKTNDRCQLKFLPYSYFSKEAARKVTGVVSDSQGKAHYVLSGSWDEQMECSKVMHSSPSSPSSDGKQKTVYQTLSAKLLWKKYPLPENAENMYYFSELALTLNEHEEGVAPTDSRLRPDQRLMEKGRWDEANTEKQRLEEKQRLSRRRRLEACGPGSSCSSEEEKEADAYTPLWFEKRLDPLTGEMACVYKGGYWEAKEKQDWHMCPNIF

Structure (SMILES): CC(C)C[C@@H](C=O)NC(=O)[C@H](CC(C)C)NC(=O)[C@H](CC(C)C)NC(=O)OCc1ccccc1 [MG-132, reference compound] (Cbz-Leu-Leu-Leu-aldehyde)
- Effect on OSBP levels (compound alone) (OSBP [1]): did not affect OSBP concentrations

Structure (SMILES): COc1cc(/C=C/c2cc(O)c(C/C=C(\C)CCC=C(C)C)c(O)c2)cc2c1O[C@]1(C)C[C@@H](O)[C@@H](O)C(C)(C)[C@H]1C2 [schweinfurthin B]
- OSBP localization (OSBP [2]): perinuclear OSBP staining similar to that seen with 25-OHC
- GI50 (half-maximal inhibitory concentration) (human cancer cell lines): nanomolar range

Structure (SMILES): CC(=O)N[C@@H](CSC(=O)[C@]1([C@@H](O)C(C)C)NC(=O)[C@H](C)[C@@H]1O)C(=O)O [lactacystin, reference compound]
- Effect on OSBP levels (compound alone) (OSBP [1]): did not affect OSBP concentrations

Structure (SMILES): C[C@H]1CCC/C=C/[C@@H]2C[C@H](O)C[C@H]2[C@H](O)/C=C/C(=O)O1 [brefeldin A, reference compound]
- Effect of 25-OHC coadministration on antiproliferative activity (HCT-116 cells): did not affect

Structure (SMILES): CC(=O)O[C@H]1C(=O)[C@@]2(C)[C@H]([C@H](OC(=O)c3ccccc3)[C@]3(O)C[C@H](OC(=O)[C@H](O)[C@@H](NC(=O)c4ccccc4)c4ccccc4)C(C)=C1C3(C)C)[C@]1(OC(C)=O)CO[C@@H]1C[C@@H]2O [taxol, reference compound]
- Desensitization factor by OSBP overexpression (relative GI30) [3]: not affected
- Sensitization by OSBP shRNA knockdown (GI50 shift shOSBP vs shNT) [4]: not affected
- Desensitization factor by ORP4L overexpression (relative GI30) [5]: not affected
- Effect of 25-OHC coadministration on antiproliferative activity (HCT-116 cells): did not affect
- Inhibition of sphingomyelin biosynthesis (control cytotoxic / ER stress agents) [6]: did not occur

Structure (SMILES): CC1C2C(CC3C4CCC5Cc6nc7c(nc6CC5(C)C4CC(O)C32C)CC2CC(O)C3C4=CC5OC6(CCC(C)(O)CO6)C(C)C5(O)C4(C)C(O)CC3C2(C)C7)OC12CCC(C)(C)O2 (stereo not shown) [ritterazine B]
- OSBP localization (OSBP [7]): This effect was also observed
- Ki (OSBP-Myc-His): 28 ± 4 nM
- p21^−/− selectivity of growth inhibition (HCT-116 p21^−/− versus wild-type) (HCT-116 p21^−/− cells): selectively growth-inhibitory
- Ki (ORP4L-Myc-His): > 360 nM
- GI50 (half-maximal inhibitory concentration) (human cancer cell lines): nanomolar range

Structure (SMILES): C/C=C(/C)C(=O)O[C@H]1C(C)=C2[C@H]([C@@H]1OC(=O)CCCCCCC)[C@@](C)(OC(C)=O)C[C@H](OC(=O)CCC)[C@@]1(O)[C@H]2OC(=O)[C@@]1(C)O [thapsigargin]
- Inhibition of sphingomyelin biosynthesis (control cytotoxic / ER stress agents) [6]: did not occur
